This is a sample that favours compounds with a hit; in the whole collection about 1.7% have one here.
VIM-2 inhibitor: blocks Pseudomonas aeruginosa VIM-2 metallo-beta-lactamase. purified VIM-2, nitrocefin hydrolysis, epi-absorbance fluorescence. inhibition, % at 5.6 µM. 290,000 compounds, 0.89% hits. AID 1527;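 active = inhibition above the mean of all tested compounds plus 3 SD, cutoff set per screening run, cut at about 7.5% in these data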;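 note: red hydrolysis product quenches plate fluorescence so inhibitors raise well fluorescence; 0% = enzyme with DMSO and 100% = DMSO without enzyme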
IMP-1 inh-1: blocks Pseudomonas aeruginosa IMP-1 metallo-beta-lactamase | inhibition, % at 5.6 µM | purified IMP-1, nitrocefin hydrolysis, epi-absorbance fluorescence | 290,000 compounds, 0.45% hits;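 active = inhibition above the mean plus 3 SD of all compounds in the same screening run, cut at about 4.5% in these data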;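 note: 0% = IMP-1 with DMSO and 100% = DMSO wells lacking enzyme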
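System: purified recombinant IMP-1 beta-lactamase. Medium: Zinc- and detergent-supplemented HEPES buffer, pH 7.1. Compound: one 5.6 µM dose […]. Schedule: 15 min preincubation plus 25 min reaction at 25 °C. Technique: Epi-absorbance fluorescence, 480 nm excitation, 530 nm emission.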
Neddylation inh: blocks human cullin neddylation | TR-FRET cullin neddylation, biochemical | calls only at 25 µM | 360,000 compounds, 0.58% hits; in the data active = inhibition above about 36%
PolyA inhibitor: yeast polyadenylation inhibition; activity score, % at 12 µM; S. cerevisiae SKY197-pL101 polyadenylation reporter, beta-gal luminescence; efflux-impaired pdr1/pdr3 knockout yeast; score 100 = 6 SD above DMSO; 300,000 compounds, 0.02% hits; AID 1875;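 active = lowest replicate activity score at least 50, where 100 means six control SD above control mean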;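 note: yeast exposed to compound for 9 h at 30 °C; higher score means more reporter readthrough which indicates perturbed polyadenylation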
procasp7 counter: counter-screen for procaspase-3 activators: activators of human procaspase-7; 330,000 compounds, 0.093% hits; P55210; recombinant procaspase-7, Ac-DEVD-pNA absorbance 405 nm; D23A/D198A/D206A triple mutant, cannot self-cleave; scale: DMSO 0, 5 µM enzyme 100; activation, % at 8.5 µM; AID 463210;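 active = percent activation above the screen-wide mean plus 3 SD, cut at about 25% in these data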
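Detection: p-Nitroaniline absorbance at 405 nm, read at 0 and 120 min; system: Uncleavable procaspase-7 mutant enzyme; evaluation: % activation from two-timepoint absorbance difference, scaled to controls; times: 1 h enzyme–compound preincubation and 2 h substrate reaction, both 25 °C; buffer or medium: Zinc-free HEPES pH 7.4 with 300 mM NaCl, 0.01% Triton X-100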
procasp3 activ: activates human procaspase-3. recombinant procaspase-3 D3A, Ac-DEVD-pNA absorbance 405 nm. AID 463141. 330,000 compounds, 0.11% hits. activation, % at 8.5 µM;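 active = activation above the mean of all tested compounds plus 3 SD, cut at about 21% in these data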;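 note: 0% = DMSO alone and 100% = DMSO wells spiked with extra 5 µM PC-3 D3A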
Target sequence (P42574 whole entry D9A/D28A/D175A): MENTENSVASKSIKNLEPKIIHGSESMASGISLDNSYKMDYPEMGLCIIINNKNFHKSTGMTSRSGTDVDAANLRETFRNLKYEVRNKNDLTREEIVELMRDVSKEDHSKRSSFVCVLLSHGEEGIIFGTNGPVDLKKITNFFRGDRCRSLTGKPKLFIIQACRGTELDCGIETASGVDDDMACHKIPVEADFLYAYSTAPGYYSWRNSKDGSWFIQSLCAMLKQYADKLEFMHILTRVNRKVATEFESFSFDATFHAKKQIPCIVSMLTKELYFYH
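Evaluation: percent activation relative to control range; Material: Procaspase-3 D3A mutant, all three cleavage aspartates alanine; Compound: single dose, 8.5 µM nominal compound, 0.8% DMSO; Replication: one well per compound; Signal: absorbance at 405 nm, 0 and 120 min; Schedule: 1 h preincubation plus 2 h reaction at 25 °C.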
IMP-1 inh-2: blocks IMP-1 metallo-beta-lactamase in VIM-2 selectivity screen. AID 1856. shares compounds with VIM-2 inhibitor. 1,300 tested, under 10 active. purified IMP-1, nitrocefin hydrolysis, epi-absorbance fluorescence. inhibition, % at 5.6 µM; call rule not given here;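 note: 0% = enzyme with vehicle and 100% = vehicle without enzyme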
VIM-2 FRET inh: VIM-2 FRET inhibition, artifact counter-screen. shares compounds with VIM-2 inhibitor. purified VIM-2, CCF2 FRET substrate hydrolysis. inhibition, % at 5.6 µM. 1,300 compounds, 23% hits;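 active = inhibition above the mean of all tested compounds plus 3 SD, cut at about 19% in these data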;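 note: 0% = VIM-2 plus DMSO and 100% = no enzyme wells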
TEM-1 inh: blocks E. coli TEM-1 beta-lactamase in VIM-2 selectivity screen. AID 1866. 1,300 compounds, 3% hits. shares compounds with VIM-2 inhibitor. Purified TEM-1, nitrocefin hydrolysis, epi-absorbance fluorescence. inhibition, % at 5.6 µM;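 active = inhibition above that campaign's mean inhibition plus 3 SD, cut at about 0.46% in these data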;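 note: 0% = TEM-1 with DMSO and 100% = TEM-1 with 100 µM potassium clavulanate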
Target sequence (P62593 whole entry, looked up): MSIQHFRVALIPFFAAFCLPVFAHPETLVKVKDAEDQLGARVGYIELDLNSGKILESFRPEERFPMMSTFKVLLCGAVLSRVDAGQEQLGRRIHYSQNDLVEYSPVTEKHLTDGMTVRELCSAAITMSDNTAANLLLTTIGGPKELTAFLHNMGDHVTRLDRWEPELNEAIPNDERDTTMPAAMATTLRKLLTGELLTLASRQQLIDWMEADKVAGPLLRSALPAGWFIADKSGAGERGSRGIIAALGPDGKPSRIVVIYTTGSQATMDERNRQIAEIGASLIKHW
VIM-2 inh conf: confirmation of P. aeruginosa VIM-2 metallo-beta-lactamase inhibitors. shares compounds with VIM-2 inhibitor. purified VIM-2, nitrocefin hydrolysis, epi-absorbance. inhibition, % at 5.6 µM. 1,300 compounds, 96% hits. AID 2187;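 active = inhibition of the VIM-2 beta-lactamase enzyme above about 11% from the earlier first-round screen, limit read from the data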;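 note: 0% = VIM-2 with DMSO and 100% = buffer wells without enzyme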
* = called active by the depositor; i = inactive; / = no result given.

SMILES | VIM-2 inhibitor | IMP-1 inh-1 | Neddylation inh | PolyA inhibitor | procasp7 counter | procasp3 activ | IMP-1 inh-2 | VIM-2 FRET inh | TEM-1 inh | VIM-2 inh conf
Cc1ccc2[nH]c(C)c(/C=C/c3cc[n+](C)cc3)c2c1 | 16* | 4 | i | 1 | / | / | 1 | 2 | 0 | 26*
Cc1cc(=O)oc2cc(OCC(=O)Nc3ccc(CN4CCOCC4)cc3)ccc12 | 1 | -3 | i | 6 | 3 | 1 | / | / | / | /
O=C(COC(=O)C12CC3CC(CC(O)(C3)C1)C2)NCCc1ccc(Cl)cc1 | -1 | -3 | i | -7 | 2 | 4 | / | / | / | /
Cc1cc(NC(=O)C2CC=CCC2C(=O)O)ccc1NC(=O)c1ccccc1 (stereo unspecified) | -1 | -2 | i | 12 | -7 | 3 | / | / | / | /
Cc1cc(OC(C)C(=O)NCCCN2CCOCC2)c2c(C)cc(=O)oc2c1 (stereo unspecified) | 1 | -1 | / | 2 | 4 | 1 | / | / | / | /
COc1ccc(Nc2c3c(nc4ccccc24)CCCC3)cc1OC | 16* | -3 | i | -7 | 2 | -8 | -3 | -1 | -7 | 30*
CCOc1ccc(Nc2cc(C)nc(-n3nc(C)cc3C)n2)cc1 | 17* | -5 | i | -26 | -1 | 5 | -4 | -64 | -7 | 43*
O=C(CSc1nnc(NC(=O)c2ccccc2[N+](=O)[O-])s1)NCc1ccco1 | 41* | -2 | i | -5 | 4 | 0 | -3 | 64* | -7 | 46*
Nc1nc(NCCCN2CCOCC2)nc(Nc2ccccc2F)c1[N+](=O)[O-] | 29* | -4 | i | 16 | 2 | -1 | -3 | 2 | -11 | 51*
CC1CCN(CCCNC(=O)c2n[nH]c(=O)c3ccccc23)CC1 | -1 | -4 | i | 13 | 6 | -6 | / | / | / | /
CCCn1c(=N)c(S(=O)(=O)c2ccccc2)cc2c(=O)n3cccc(C)c3nc21 | 15* | -1 | / | -9 | -21 | -13 | -4 | -1 | -7 | 23*
COc1ccc2c(c1)oc(=O)c1ccccc12 | 8.3* | 0 | i | -6 | -2 | 0 | -3 | 0 | -6 | 15*
O=Nc1c2nc3ccccc3n(O)c-2c2ccccc12 | 16* | -5 | i | 6 | 9 | -2 | -4 | -1 | -5 | 27*
COc1ccc(-c2cn3cccnc3n2)cc1NC(=O)C1CC1 | 2 | -1 | i | 8 | 16 | 7 | / | / | / | /
Cc1cc(-c2ccc(/C=N/n3cnnc3)o2)c(C)c([N+](=O)[O-])c1 | 87* | -2 | i | -2 | -8 | 6 | -3 | 5 | -8 | 91*
Cc1cccc(Nc2nc(NCCCN3CCOCC3)nc(N)c2[N+](=O)[O-])c1 | 14* | -2 | i | 15 | -6 | -4 | -4 | 0 | -10 | 37*
Oc1c(CN2CCCCC2)ccc2cccnc12 | / | / | i | / | / | / | / | / | / | /
Cc1cc(=O)oc2c(C)c(OCC(=O)NC3CC(C)(C)NC(C)(C)C3)ccc12 | 5 | -2 | i | 1 | 9 | -7 | / | / | / | /
O=C(COc1cc2oc(=O)c3c(c2cc1Cl)CCC3)NCC(O)c1ccccc1 (stereo unspecified) | 14* | -2 | i | -2 | -8 | 3 | -2 | 2 | -5 | 26*
Cn1c(-c2nnn(-c3ccc(F)cc3)n2)cc2ccccc21 | -3 | -2 | / | -7 | 0 | -1 | / | / | / | /
COc1cc(/C=N/N(C)C2=NS(=O)(=O)c3ccccc32)cc(OC)c1OC | 32* | -2 | / | 8 | 3 | 4 | -3 | -2 | -11 | 35*
COc1ccc(OC)c2c1C(=O)c1ccccc1C2=O | 7 | -1 | / | 12 | -12 | 0 | / | / | / | /
Cc1cc(C)n2ncc(C(=O)O)c2n1 | -3 | -1 | i | 13 | 9 | 2 | / | / | / | /
CC1=CC(C)C(C(=O)O)C(C(=O)Nc2cccnc2)C1 (stereo unspecified) | -2 | 0 | i | -12 | 6 | -4 | / | / | / | /
COCC(=O)Nc1nnc(SCC(=O)NCc2cccs2)s1 | 22* | -3 | i | -3 | -2 | 7 | -3 | 53* | -3 | 38*
SMILES | VIM-2 inhibitor | IMP-1 inh-1 | Neddylation inh | PolyA inhibitor | procasp7 counter | procasp3 activ | IMP-1 inh-2 | VIM-2 FRET inh | TEM-1 inh | VIM-2 inh conf
CCN(CC)c1nc(-c2ccc(C(=O)NN)cc2)nc(-c2ccc(C(=O)NN)cc2)n1 | 75* | -3 | i | 7 | / | / | -3 | 4 | -6 | 85*
Cc1cc(C(=O)N2CCCC(C(=O)c3ccc(Oc4ccccc4)cc3)C2)n[nH]1 (stereo unspecified) | -4 | -2 | i | -7 | / | / | / | / | / | /
Cc1c(OC(C)C(=O)NCc2ccncc2)ccc2c3c(c(=O)oc12)CCCC3 (stereo unspecified) | 51* | -2 | / | 21 | 2 | 5 | -3 | 17 | -11 | 62*
COc1ccc(-c2ccc(C(=O)Nc3cccc(C(C)=O)c3)c3occc23)c(C)c1 | / | / | i | / | / | / | / | / | / | /
O=C1c2ccccc2C(=O)c2c1ccc(C(=O)N1CCCCC1)c2NCCO | -1 | -3 | i | -10 | 6 | -4 | / | / | / | /
COc1ccc(CNC(=O)CN2CCN(c3cccc(C)c3C)CC2)cc1 | -1 | -3 | i | -2 | 3 | -6 | / | / | / | /
O=C(CSc1nc2scc(-c3ccccc3)c2c(=O)[nH]1)Nc1ccccc1 | -1 | -2 | i | 1 | 0 | 0 | / | / | / | /
CCC(=O)/C=C1/Sc2ccccc2N1CC | 1 | -1 | i | -19 | -25 | -21 | / | / | / | /
On1c(-c2ccccc2)nc2ccccc21 | -1 | -1 | i | 4 | -7 | -3 | / | / | / | /
Cc1ccc(C(=O)COC(=O)C2CC(=O)N(c3nc(-c4ccccc4)cs3)C2)cc1 (stereo unspecified) | -2 | -1 | i | 19 | 3 | -5 | / | / | / | /
Cc1ccc(-c2csc(=Nc3cccnc3)n2CCCn2ccnc2)cc1C | 18* | -4 | i | 6 | -9 | 3 | -2 | -25 | -8 | 30*
NC(=O)SCC(=O)Nc1ccccc1C(=O)O | 13* | 0 | i | 21 | 0 | 3 | 1 | 50* | -5 | 31*
CCn1c(SCC(N)=O)nnc1-c1cc2c(C)nn(-c3ccccc3)c2s1 | 15* | -5 | i | 2 | -2 | 7 | -3 | 9 | -6 | 27*

Screening results: PubChem, several laboratories
